Converted amounts (≈) assume the structure as drawn.
Key:
[1] = biological target: T1, ATP-binding cassette sub-family C member 2 (Homo sapiens, UniProt Q92887); test: Stimulation of ATPase activity of human MRP2 assessed as inorganic phosphate
[2] = Clearance in TR-negative Wistar rat at 10 mg/kg, iv; type: ADME, organism-based; set-up: dose 10 mg/kg, route intravenous; conditions: in vivo
[3] = system: Staphylococcus aureus; test: Antimicrobial activity against methicillin-sensitive Staphylococcus aureus by broth microdilution/CLSI method; type: functional
[4] = biological target: DNA gyrase subunit B (Staphylococcus aureus, UniProt P0A0K8); test: Inhibition of ATPase activity of Staphylococcus aureus GyrB
Sequence of DNA gyrase subunit B (P0A0K8 whole entry): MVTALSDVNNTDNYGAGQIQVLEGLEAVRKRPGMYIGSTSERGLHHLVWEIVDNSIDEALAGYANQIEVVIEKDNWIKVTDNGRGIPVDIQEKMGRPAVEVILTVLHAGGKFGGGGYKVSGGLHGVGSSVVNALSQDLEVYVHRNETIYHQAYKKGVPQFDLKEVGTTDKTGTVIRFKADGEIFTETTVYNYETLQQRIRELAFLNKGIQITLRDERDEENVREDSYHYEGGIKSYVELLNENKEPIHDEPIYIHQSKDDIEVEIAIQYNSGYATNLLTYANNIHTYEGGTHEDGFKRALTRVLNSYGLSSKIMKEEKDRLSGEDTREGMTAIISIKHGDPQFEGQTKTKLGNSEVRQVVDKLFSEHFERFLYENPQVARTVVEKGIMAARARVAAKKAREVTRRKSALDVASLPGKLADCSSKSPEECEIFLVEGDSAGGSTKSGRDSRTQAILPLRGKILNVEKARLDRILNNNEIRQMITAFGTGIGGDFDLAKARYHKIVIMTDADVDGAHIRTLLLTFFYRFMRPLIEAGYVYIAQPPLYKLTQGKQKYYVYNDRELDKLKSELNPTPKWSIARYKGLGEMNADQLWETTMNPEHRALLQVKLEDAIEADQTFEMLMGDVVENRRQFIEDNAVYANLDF
Procedure, shortened: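 IC50 was determined against S. aureus GyrB in the routine screening assay. The enzyme concentration limits resolution below 10 nM.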

[5] = Clearance in CD1 mouse at 10 mg/kg, iv; type: ADME, organism-based; set-up: dose 10 mg/kg, route intravenous; conditions: in vivo
[6] = system: Streptococcus pyogenes; test: Antimicrobial activity against Streptococcus pyogenes by broth microdilution/CLSI method; type: functional
[7] = system: Haemophilus influenzae; test: Antimicrobial activity against Haemophilus influenzae by broth microdilution/CLSI method; type: functional
[8] = system: Moraxella catarrhalis; test: Antimicrobial activity against Moraxella catarrhalis by broth microdilution/CLSI method; type: functional
[9] = biological target: T1, ATP-binding cassette sub-family C member 2; test: Inhibition of ATPase activity of human MRP2 assessed as inorganic phosphate
[10] = system: Staphylococcus aureus; test: Antimicrobial activity against methicillin, quinolone-resistant Staphylococcus aureus by broth microdilution/CLSI method; type: functional
[11] = Clearance in dog at 10 mg/kg, iv; type: ADME, organism-based, Canis lupus familiaris; set-up: dose 10 mg/kg, route intravenous; conditions: plasma
[12] = Percentage unbound in rat plasma; type: ADME, cell-free
[13] = Bioavailability in Wistar rat at 10 mg/kg, […]; type: ADME, organism-based; conditions: in vivo
[14] = Percentage unbound in mouse plasma; type: ADME, cell-free
[15] = system: Escherichia coli; test: Antimicrobial activity against wild-type Escherichia coli Eco523 by broth microdilution/CLSI method; type: functional
[16] = Clearance in Wistar rat at 10 mg/kg, iv; type: ADME, organism-based; set-up: dose 10 mg/kg, route intravenous; conditions: in vivo
[17] = system: Streptococcus pneumoniae; test: Antibacterial activity against Streptococcus pneumoniae by broth microdilution/CLSI method; type: functional
[18] = biological target: T2, ATP-binding cassette sub-family C member 2 (Rattus norvegicus, UniProt Q63120); test: Stimulation of ATPase activity of rat Mrp2 assessed as inorganic phosphate
T2 sequence (Q63120 whole entry): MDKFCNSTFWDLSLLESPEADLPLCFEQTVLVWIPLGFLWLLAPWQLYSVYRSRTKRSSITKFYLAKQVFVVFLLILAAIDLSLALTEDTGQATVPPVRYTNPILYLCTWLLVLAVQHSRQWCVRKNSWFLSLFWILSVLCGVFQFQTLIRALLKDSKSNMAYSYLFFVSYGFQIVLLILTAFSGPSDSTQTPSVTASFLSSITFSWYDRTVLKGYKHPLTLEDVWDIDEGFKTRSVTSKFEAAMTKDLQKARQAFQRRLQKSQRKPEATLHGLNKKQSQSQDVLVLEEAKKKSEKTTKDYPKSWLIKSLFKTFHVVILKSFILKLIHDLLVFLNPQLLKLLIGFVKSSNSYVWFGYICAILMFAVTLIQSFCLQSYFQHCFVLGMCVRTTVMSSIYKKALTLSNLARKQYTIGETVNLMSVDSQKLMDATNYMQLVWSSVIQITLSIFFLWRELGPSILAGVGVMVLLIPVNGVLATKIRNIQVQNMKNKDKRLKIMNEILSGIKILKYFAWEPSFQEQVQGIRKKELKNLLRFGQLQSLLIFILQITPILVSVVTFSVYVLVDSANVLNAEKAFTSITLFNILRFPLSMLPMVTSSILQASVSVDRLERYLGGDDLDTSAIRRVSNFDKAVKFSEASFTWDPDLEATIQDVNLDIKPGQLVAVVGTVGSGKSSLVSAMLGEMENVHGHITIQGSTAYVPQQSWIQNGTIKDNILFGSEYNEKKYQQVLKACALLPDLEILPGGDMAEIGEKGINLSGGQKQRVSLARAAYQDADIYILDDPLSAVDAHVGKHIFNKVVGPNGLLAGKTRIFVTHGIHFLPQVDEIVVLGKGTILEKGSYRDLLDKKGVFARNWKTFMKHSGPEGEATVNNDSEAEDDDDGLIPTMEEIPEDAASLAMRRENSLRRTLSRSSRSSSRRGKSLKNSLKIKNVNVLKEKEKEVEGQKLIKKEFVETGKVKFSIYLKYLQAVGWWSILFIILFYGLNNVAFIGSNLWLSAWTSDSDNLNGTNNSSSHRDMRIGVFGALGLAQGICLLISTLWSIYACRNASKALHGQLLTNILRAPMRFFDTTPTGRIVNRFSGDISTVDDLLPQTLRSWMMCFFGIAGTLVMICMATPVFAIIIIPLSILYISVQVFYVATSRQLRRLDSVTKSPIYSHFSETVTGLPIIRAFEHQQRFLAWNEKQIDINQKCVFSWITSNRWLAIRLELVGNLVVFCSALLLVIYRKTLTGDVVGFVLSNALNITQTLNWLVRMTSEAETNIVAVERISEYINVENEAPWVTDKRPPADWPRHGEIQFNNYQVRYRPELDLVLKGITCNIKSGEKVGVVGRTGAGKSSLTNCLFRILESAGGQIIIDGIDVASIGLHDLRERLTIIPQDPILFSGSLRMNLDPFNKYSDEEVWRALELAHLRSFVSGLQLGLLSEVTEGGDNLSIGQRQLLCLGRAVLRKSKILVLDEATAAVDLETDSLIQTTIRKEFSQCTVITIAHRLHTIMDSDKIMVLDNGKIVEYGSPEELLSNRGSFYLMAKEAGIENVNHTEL

[19] = system: Escherichia coli; test: Antimicrobial activity against Escherichia coli tolC- by broth microdilution/CLSI method; type: functional
[20] = biological target: T2, ATP-binding cassette sub-family C member 2; test: Inhibition of ATPase activity of rat Mrp2 assessed as inorganic phosphate
[21] = Dissociation constant, pKa of the compound; type: physicochemical
[22] = Percentage unbound in dog plasma; type: ADME, cell-free, Canis lupus familiaris
[23] = system: Staphylococcus aureus; test: Antimicrobial activity against 2 times drug resistance selected Staphylococcus aureus ARC516-2F by broth microdilution/CLSI method; type: functional
[24] = system: Staphylococcus aureus; test: Antimicrobial activity against 2 times drug resistance selected Staphylococcus aureus ARC516-1F by broth microdilution/CLSI method; type: functional
[25] = system: Staphylococcus aureus; test: Antimicrobial activity against Staphylococcus aureus ARC516 by broth microdilution/CLSI method; type: functional
[26] = Clearance in rat at 10 mg/kg, iv; type: ADME, organism-based; set-up: dose 10 mg/kg, route intravenous; conditions: in vivo
[27] = Percentage unbound in human plasma; type: ADME, cell-free
[28] = Ratio of MIC for methicillin, quinolone-resistant Staphylococcus aureus to fraction unbound in human plasma; type: ADME
[29] = Bioavailability in dog at 10 mg/kg, iv; type: ADME, organism-based, Canis lupus familiaris; conditions: plasma
[30] = Bioavailability in CD1 mouse at 10 mg/kg, […]; type: ADME, organism-based; conditions: in vivo
[31] = Octanol-phosphate buffer distribution coefficient, log D of the compound at pH 7.4 by shake flask method; type: physicochemical
[32] = Solubility of the compound; type: physicochemical
[33] = system: Mus musculus; test: fAUC in methicillin-sensitive Staphylococcus aureus ARC516 infected in neutropenic CD1 mouse thigh model at 30 mg/kg, ip q24; type: ADME, organism-based; set-up: dose 30 mg/kg, route intraperitoneal; conditions: in vivo
[34] = AUC in methicillin-sensitive Staphylococcus aureus ARC516 infected in neutropenic CD1 mouse thigh model at 30 mg/kg, ip q24; type: ADME, organism-based; set-up: dose 30 mg/kg, route intraperitoneal; conditions: in vivo
[35] = system: Staphylococcus aureus; test: Antibacterial activity against methicillin-sensitive Staphylococcus aureus ARC516 infected in ip dosed neutropenic CD1 mouse thigh model assessed as decrease in bacterial viable counts treated for q24; type: functional; conditions: ARC516, Thigh muscle
[36] = system: Staphylococcus aureus; test: Antibacterial activity against methicillin-sensitive Staphylococcus aureus ARC516 infected in neutropenic CD1 mouse thigh model assessed as decrease in bacterial viable counts at 30 mg/kg, ip q24; type: functional; conditions: route intraperitoneal
[37] = Staphylococcus aureus, read-out: MIC
[38] = Haemophilus influenzae, read-out: MIC
[39] = Moraxella catarrhalis, read-out: MIC
[40] = Escherichia coli, Eco523, read-out: MIC
[41] = Streptococcus pneumoniae, read-out: MIC
[42] = Escherichia coli, read-out: MIC

T1 sequence (Q92887 whole entry): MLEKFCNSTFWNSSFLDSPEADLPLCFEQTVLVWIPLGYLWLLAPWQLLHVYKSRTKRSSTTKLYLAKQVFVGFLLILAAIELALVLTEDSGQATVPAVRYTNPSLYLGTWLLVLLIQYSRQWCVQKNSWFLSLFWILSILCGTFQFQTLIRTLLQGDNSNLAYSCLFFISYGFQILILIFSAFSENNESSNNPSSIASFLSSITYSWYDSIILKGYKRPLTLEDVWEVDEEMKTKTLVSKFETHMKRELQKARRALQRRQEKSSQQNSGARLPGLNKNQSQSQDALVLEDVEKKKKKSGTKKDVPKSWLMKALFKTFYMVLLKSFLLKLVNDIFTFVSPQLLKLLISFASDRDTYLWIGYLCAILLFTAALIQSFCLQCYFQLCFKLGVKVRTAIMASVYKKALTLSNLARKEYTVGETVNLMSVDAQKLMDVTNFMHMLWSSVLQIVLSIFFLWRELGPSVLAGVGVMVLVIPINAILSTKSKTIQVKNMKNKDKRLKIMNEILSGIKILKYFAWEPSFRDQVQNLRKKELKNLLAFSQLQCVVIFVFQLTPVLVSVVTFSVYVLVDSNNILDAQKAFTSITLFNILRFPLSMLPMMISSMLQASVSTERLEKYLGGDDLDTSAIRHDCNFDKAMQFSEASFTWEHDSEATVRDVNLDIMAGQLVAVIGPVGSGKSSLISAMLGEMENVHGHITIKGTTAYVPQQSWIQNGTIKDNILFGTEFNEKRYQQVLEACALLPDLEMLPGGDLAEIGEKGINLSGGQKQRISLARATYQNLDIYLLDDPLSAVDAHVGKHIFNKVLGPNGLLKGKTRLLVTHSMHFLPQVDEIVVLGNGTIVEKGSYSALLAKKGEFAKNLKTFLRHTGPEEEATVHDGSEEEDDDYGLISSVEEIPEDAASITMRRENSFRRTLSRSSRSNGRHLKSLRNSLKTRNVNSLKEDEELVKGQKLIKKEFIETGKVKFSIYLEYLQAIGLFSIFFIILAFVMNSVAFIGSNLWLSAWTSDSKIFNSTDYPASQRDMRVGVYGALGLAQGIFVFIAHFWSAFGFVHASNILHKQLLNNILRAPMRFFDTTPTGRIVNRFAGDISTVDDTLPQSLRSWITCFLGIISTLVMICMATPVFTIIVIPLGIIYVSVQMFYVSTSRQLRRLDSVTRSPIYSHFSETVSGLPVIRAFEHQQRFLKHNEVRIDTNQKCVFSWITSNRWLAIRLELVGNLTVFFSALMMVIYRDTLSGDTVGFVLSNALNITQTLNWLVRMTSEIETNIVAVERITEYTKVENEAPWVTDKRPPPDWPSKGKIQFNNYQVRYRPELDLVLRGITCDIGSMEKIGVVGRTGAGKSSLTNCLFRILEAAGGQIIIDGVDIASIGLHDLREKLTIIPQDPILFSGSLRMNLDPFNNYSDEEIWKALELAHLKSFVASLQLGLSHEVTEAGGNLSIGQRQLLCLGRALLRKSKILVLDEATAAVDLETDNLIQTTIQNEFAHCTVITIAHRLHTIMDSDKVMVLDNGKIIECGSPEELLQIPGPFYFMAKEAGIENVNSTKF

Compound	EC50 [1] [µM]	clearance [2] [mL/min/kg]	MIC [3, 37] [µg/mL]	IC50 [4] [µM]	clearance [5] [mL/min/kg]	MIC [6] [µg/mL]	MIC [7, 38] [µg/mL]	MIC [8, 39] [µg/mL]	IC50 [9] [µM]	MIC [10, 37] [µg/mL]	clearance [11] [mL/min/kg]	fraction unbound [12]	bioavailability [13] [%]	fraction unbound [14]	MIC [15, 40] [µg/mL]	clearance [16] [mL/min/kg]	EC50 [18] [µM]	IC50 [20] [µM]	pKa [21]	fraction unbound [22]	further results
Cc1[nH]c(C(=O)NC2CCN(c3ncc(C(=O)O)s3)CC2)c(Cl)c1Cl	145	20	11 (≈ 27.3 µM)	0.062	15.5	0.79 (≈ 1.96 µM)	0.5 (≈ 1.24 µM)	2.2 (≈ 5.46 µM)	> 200	13 (≈ 32.2 µM)	3	0.086	6.7	0.089	> 64	78	27	> 200	3.4	0.12	MIC [17, 41]: 0.81 µg/mL (≈ 2.01 µM); MIC [19, 42]: 0.22 µg/mL (≈ 0.546 µM)
CC(=O)NC[C@H]1CN(c2ccc(N3CCOCC3)c(F)c2)C(=O)O1 [LINEZOLID]																					MIC [23]: 0.5 µg/mL (≈ 1.48 µM); MIC [24]: 1 µg/mL (≈ 2.96 µM); MIC [25]: 1 µg/mL (≈ 2.96 µM)
CO[C@H]1CN(c2ncc(C(=O)O)s2)CC[C@H]1NC(=O)c1[nH]c(C)c(Cl)c1Cl	71	9.1		< 0.01	99				> 200		26		6.7			34	38	> 200	3.6	0.22	clearance [26]: 52 mL/min/kg; MIC [3]: 0.32 µg/mL (≈ 0.738 µM); fraction unbound [27]: 0.071; MIC [7]: 0.18 µg/mL (≈ 0.415 µM); MIC [8]: 0.031 µg/mL (≈ 0.0715 µM); MIC [10]: 0.5 µg/mL (≈ 1.15 µM); Ratio [28]: 7; MIC [15]: 64 µg/mL (≈ 148 µM); MIC [17]: 0.016 µg/mL (≈ 0.0369 µM); MIC [19]: 0.18 µg/mL (≈ 0.415 µM)
COCCNC(=O)c1nc(N2CC[C@@H](NC(=O)c3[nH]c(C)c(Cl)c3Cl)[C@@H](OC)C2)sc1C(=O)O	> 200	1.5	0.078 (≈ 0.146 µM)	< 0.01	57	0.017 (≈ 0.0318 µM)	0.15 (≈ 0.281 µM)	0.17 (≈ 0.318 µM)	100	0.089 (≈ 0.167 µM)	3	0.038	34	0.0585	24 (≈ 44.9 µM)	2.1	> 200	78	4.4	0.082	clearance [26]: 9.5 mL/min/kg; bioavailability [29]: 100%; bioavailability [30]: 57%; fraction unbound [27]: 0.027; logD [31]: 1.2; Ratio [28]: 3.3; MIC [17, 41]: 0.018 µg/mL (≈ 0.0337 µM); solubility [32]: 880 µM (≈ 470 µg/mL); MIC [19, 42]: 0.62 µg/mL (≈ 1.16 µM)
COCC(COC)NC(=O)c1nc(N2CC[C@@H](NC(=O)c3[nH]c(C)c(Cl)c3Cl)[C@@H](OC)C2)sc1C(=O)O	> 200	3	0.05 (≈ 0.0864 µM)	< 0.01	5.35	0.016 (≈ 0.0277 µM)	0.1 (≈ 0.173 µM)	< 0.008	200	0.049 (≈ 0.0847 µM)	1.6	0.038		0.042	23 (≈ 39.8 µM)	13	> 200	75	4.5	0.12	clearance [26]: 18 mL/min/kg; bioavailability [29]: 29%; bioavailability [30]: 25%; fraction unbound [27]: 0.021; fAUC [33]: 6.26 µg·h/mL; logD [31]: 1; AUC [34]: 148 µg·h/mL; MIC [35]: 0.03 µg/mL (≈ 0.0519 µM); Ratio [28]: 2.3; MIC [17, 41]: 0.016 µg/mL (≈ 0.0277 µM); solubility [32]: 860 µM (≈ 497 µg/mL); deltalog10CFU [36]: -0.16; MIC [19, 42]: 1.3 µg/mL (≈ 2.25 µM)
